Measurements taken from ChEMBL document CHEMBL3393058 (Eur J Med Chem, 2014).
Converted amounts (≈) assume the structure as drawn. The source made the active and inactive calls. No cut-off for these calls is given here.

Columns and labels:
HEK293 [1] = test: Cytotoxicity against human HEK293 cells expressing human PRL-3 at 50 to 75 uM after 16 hrs by MTT assay; type: cell-based; conditions: hek293, 16 h
In short: (§1)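 Tetracycline-induced stable HEK293 Flp-In T-REx lines (PRL-1, PRL-2, PRL-3 or empty vector) were seeded at 10000 cells/well. After 24 h, compound or DMSO was added for 16 h. MTT was then added in fresh medium for 4 h at 37 °C, formazan dissolved in DMSO, and A570 read. Data were normalized to DMSO vehicle, run in triplicate in ≥2 independent experiments, with two-sided t-test versus vehicle.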

HEK293 [2] = test: Cytotoxicity against human HEK293 cells expressing empty vector at 75 uM after 16 hrs by MTT assay; type: cell-based; conditions: hek293, 16 h; in short: as §1
[3] = Solubility in buffer assessed as light scattering; type: physicochemical
In short: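 Light scattering of compounds in phosphatase assay buffer was measured by nephelometry against a buffer blank, across the concentration range used for IC50 determination.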

HEK293 [4] = test: Cytotoxicity against human HEK293 cells expressing human PRL-1 at 50 to 75 uM after 16 hrs by MTT assay; type: cell-based; conditions: hek293, 16 h; in short: as §1
HEK293 [5] = test: Cytotoxicity against human HEK293 cells expressing human PRL-2 at 50 to 75 uM after 16 hrs by MTT assay; type: cell-based; conditions: hek293, 16 h; in short: as §1
Homo sapiens [6] = species: Homo sapiens; test: Selectivity index, 1 - (inhibition of PRL3/inhibition of VHR) at 50 uM
Homo sapiens [7] = species: Homo sapiens; test: Selectivity index, 1 - (inhibition of PRL3/inhibition of PTP1B) at 50 uM
Homo sapiens [8] = species: Homo sapiens; test: Selectivity index, 1 - (inhibition of PRL3/inhibition of TCPTP) at 50 uM
[9] = biological target: T1, Protein tyrosine phosphatase type IVA 3 (Homo sapiens, UniProt O75365); test: Inhibition of PRL3 (unknown origin) using DiFMUP as fluorogenic phosphate substrate assessed as DiFMUP dephosphorylation
[10] = biological target: T2, Protein tyrosine phosphatase type IVA 2 (Homo sapiens, UniProt Q12974); test: Inhibition of PRL2 (unknown origin) using DiFMUP as fluorogenic phosphate substrate assessed as DiFMUP dephosphorylation
T2 sequence (Q12974 whole entry): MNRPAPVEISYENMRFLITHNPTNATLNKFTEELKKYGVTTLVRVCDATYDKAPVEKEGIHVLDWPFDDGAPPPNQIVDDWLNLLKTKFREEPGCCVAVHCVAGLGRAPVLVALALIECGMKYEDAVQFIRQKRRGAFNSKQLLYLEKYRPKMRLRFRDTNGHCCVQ

[11] = biological target: T3, Protein tyrosine phosphatase type IVA 1 (Homo sapiens, UniProt Q93096); test: Inhibition of PRL1 (unknown origin) using DiFMUP as fluorogenic phosphate substrate assessed as DiFMUP dephosphorylation
T3 sequence (Q93096 whole entry): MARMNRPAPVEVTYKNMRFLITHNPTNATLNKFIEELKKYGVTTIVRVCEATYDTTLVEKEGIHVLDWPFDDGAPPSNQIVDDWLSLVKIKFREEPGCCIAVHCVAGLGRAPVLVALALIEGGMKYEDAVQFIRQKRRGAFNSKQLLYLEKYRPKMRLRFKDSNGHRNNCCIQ

[12] = Drug localization in plasma membrane of HEK293 cells transfected with mKate-PRL-3 at 50 uM incubated for 30 mins by confocal microscopy; type: ADME; conditions: human, hek293, 0.5 h
In short: (§2)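 HEK293 cells were transfected with 0.1 μg mKate-PRL-3 18 h before imaging. Confocal imaging used a 63× oil objective, with mKate excited at 561 nm and compound at 405 nm.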

[13] = Drug localization in inner membrane compartments of HEK293 cells transfected with mKate-PRL-3 at 50 uM incubated for 30 mins by confocal microscopy; type: ADME; conditions: human, hek293, 0.5 h; in short: as §2
[14] = biological target: T4, Protein tyrosine phosphatase type IVA 2 (Homo sapiens) (UniProt Q12974); conditions: HEK293, 50 uM
T4 sequence (whole entry): T2 sequence (Q12974 whole entry)

HEK293 [15] = test: Effect on cell proliferation of human HEK293 cells expressing human PRL-3 at 50 uM after 1 to 9 days by MTT assay; type: functional, cell-based
In short: (§3)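 Stable HEK293 lines (PRL-3 or empty vector) were seeded at 1500 cells/well in tetracycline-containing growth medium. Compound or DMSO vehicle was added immediately after seeding. On each indicated day, MTT was added for 4 h at 37 °C, formazan dissolved in DMSO, and absorbance read at 570 nm, in triplicate.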

[16] = biological target: T5, Protein tyrosine phosphatase type IVA 1 (Homo sapiens) (UniProt Q93096); conditions: HEK293, 50 uM
T5 sequence (whole entry): T3 sequence (Q93096 whole entry)

HEK293 [17] = test: Effect on cell proliferation of human HEK293 cells expressing empty vector at 50 uM after 1 to 9 days by MTT assay; type: cell-based; conditions: hek293, 50 µM; in short: as §3
[18] = biological target: T1, Protein tyrosine phosphatase type IVA 3; conditions: HEK293, 35 uM
[19] = biological target: T1, Protein tyrosine phosphatase type IVA 3; conditions: HEK293, 12 uM
[20] = biological target: T1, Protein tyrosine phosphatase type IVA 3; conditions: HEK293, 12 uM; remark: listed apart in the source
[21] = biological target: T1, Protein tyrosine phosphatase type IVA 3; conditions: HEK293, 25 uM
[22] = biological target: T1, Protein tyrosine phosphatase type IVA 3; conditions: HEK293, 50 uM
[23] = biological target: T1, Protein tyrosine phosphatase type IVA 3; conditions: HEK293, 75 uM
[24] = biological target: T1, Protein tyrosine phosphatase type IVA 3; conditions: HEK293, 50 uM; remark: listed apart in the source
HEK293 [25] = test: Inhibition of cell proliferation of human HEK293 cells expressing empty vector at 20 uM after 1 to 9 days by MTT assay; type: cell-based; conditions: hek293, 20 µM; in short: as §3
HEK293 [26] = test: Inhibition of cell proliferation of human HEK293 cells expressing human PRL-3 at 20 uM after 1 to 9 days by MTT assay; type: functional, cell-based; in short: as §3

T1 sequence (O75365 whole entry): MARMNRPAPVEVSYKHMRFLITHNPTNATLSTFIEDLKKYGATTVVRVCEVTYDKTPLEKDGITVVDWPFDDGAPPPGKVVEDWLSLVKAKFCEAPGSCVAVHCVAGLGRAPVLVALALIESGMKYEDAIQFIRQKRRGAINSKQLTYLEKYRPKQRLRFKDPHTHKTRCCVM

Which Activity (HEK293 [1]) does the source give for C=CCOC(=O)/C(C#N)=C/c1ccc(O)c(Br)c1 here?
Its Activity is “Non-toxic”.

And the Activity (HEK293 [2])?
The Activity was “Toxic”.

What about the solubility kinetic [3] of the same compound?
The solubility kinetic was 311 µM (≈ 95.8 µg/mL).

What about the Activity (HEK293 [4]) of the same compound?
The Activity was “Non-toxic”.

And the Activity (HEK293 [5])?
Its Activity is “Non-toxic”.

With O=C(O)c1ccc[n+]2c([O-])c(-c3ccccc3)sc12 as the compound, how does the Activity (HEK293 [1]) read?
Its Activity is “Non-toxic”.

And the Selectivity index (Homo sapiens [6])?
The Selectivity index was 0.25.

What about the solubility [3] of the same compound?
The solubility was “soluble”.

And the Activity (HEK293 [4])?
The Activity was “Non-toxic”.

What about the Activity (HEK293 [5]) of the same compound?
Its Activity is “Non-toxic”.

What about the Selectivity index (Homo sapiens [7]) of the same compound?
Its Selectivity index is 0.25.

What about the Selectivity index (Homo sapiens [8]) of the same compound?
The Selectivity index was 0.1.

What does the source list for C=CCOC(=O)/C(C#N)=C/c1ccc(OC)cc1?
IC50 [9]: Not Active; IC50 [10]: Not Active; IC50 [11]: Not Active

What does the source list for COC(=O)/C(C#N)=C/c1ccc(O)c(Br)c1?
Drug uptake [12]: Active; Drug uptake [13]: Active

What does the source list for C=CCOC(=O)/C(C#N)=C/c1cc(Br)c(O)c(OC)c1?
Activity (HEK293 [1]): Non-toxic; inhibition [14]: Active; Activity (HEK293 [15]): inactive; inhibition [16]: Active; Drug uptake [12]: Active; solubility kinetic [3]: 138 µM (≈ 46.7 µg/mL); Activity (HEK293 [17]): Non-toxic; inhibition [18]: Active; Drug uptake [13]: Not Active; Activity (HEK293 [4]): Non-toxic; inhibition [19]: inactive; Activity (HEK293 [5]): Non-toxic; inhibition [20]: inactive; inhibition [21]: Active; inhibition [22]: Active; inhibition [23]: Active; inhibition [24]: Active

With COc1cc(/C=C(\C#N)C(=O)OC(C)C)cc(Br)c1O as the compound, how does the IC50 ([9]; read-out: IC50) read?
Its IC50 is 69.4 µM.

And the Activity (HEK293 [1])?
The Activity was “Non-toxic”.

And the IC50 ([10]; read-out: IC50)?
The IC50 was 69.4 µM.

And the Selectivity index (Homo sapiens [6])?
The Selectivity index was 0.24.

And the solubility kinetic [3]?
The solubility kinetic was 144 µM (≈ 49 µg/mL).

What about the Activity (HEK293 [4]) of the same compound?
Its Activity is “Non-toxic”.

And the Activity (HEK293 [5])?
The Activity was “Non-toxic”.

And the Selectivity index (Homo sapiens [7])?
Its Selectivity index is 0.08.

And the Selectivity index (Homo sapiens [8])?
The Selectivity index was -0.29.

What about the IC50 ([11]; read-out: IC50) of the same compound?
The IC50 was 56.7 µM.

With O=C1NC(=S)S/C1=C/c1ccc(-c2ccccc2C(=O)O)o1 as the compound, how does the IC50 ([9]; read-out: IC50) read?
Its IC50 is 53 µM.

What about the Activity (HEK293 [1]) of the same compound?
Its Activity is “Non-toxic”.

What about the Selectivity index (Homo sapiens [6]) of the same compound?
The Selectivity index was 0.54.

What about the solubility kinetic [3] of the same compound?
Its solubility kinetic is 335 µM (≈ 111 µg/mL).

And the Selectivity index (Homo sapiens [7])?
Its Selectivity index is 0.34.

What about the inhibition [23] of the same compound?
Its inhibition is “inactive”.

What about the Selectivity index (Homo sapiens [8]) of the same compound?
The Selectivity index was 0.22.

For CCOC(=O)/C(C#N)=C/c1cc(Br)c(O)c(Br)c1, which IC50 ([9]; read-out: IC50) is on record?
Its IC50 is 109 µM.

And the Activity (HEK293 [1])?
The Activity was “Toxic”.

And the IC50 ([10]; read-out: IC50)?
The IC50 was 109 µM.

What about the Selectivity index (Homo sapiens [6]) of the same compound?
Its Selectivity index is 0.44.

And the solubility [3]?
The solubility was “soluble”.

And the Activity (HEK293 [4])?
Its Activity is “Toxic”.

And the Activity (HEK293 [5])?
The Activity was “Toxic”.

What about the Selectivity index (Homo sapiens [7]) of the same compound?
The Selectivity index was 0.48.

What about the Selectivity index (Homo sapiens [8]) of the same compound?
Its Selectivity index is 0.24.

What about the IC50 ([11]; read-out: IC50) of the same compound?
Its IC50 is 89.1 µM.

With Nc1c[nH]c(=O)c2cc(-c3ccccc3)sc12 as the compound, how does the Activity (HEK293 [1]) read?
The Activity was “Non-toxic”.

What about the solubility [3] of the same compound?
The solubility was “soluble”.

What about the Activity (HEK293 [4]) of the same compound?
Its Activity is “Non-toxic”.

What about the Activity (HEK293 [5]) of the same compound?
Its Activity is “Non-toxic”.

And the Activity (HEK293 [25])?
The Activity was “Toxic”.

What about the inhibition (HEK293 [26]) of the same compound?
The inhibition was “Active”.
